Measured values: ChEMBL document CHEMBL1148866, “Design and synthesis of beta-methoxyacrylate analogues via click chemistry and biological evaluations” (2007)
In brackets after ≈: the same amount, converted by molar mass. Blank lines part the entries; values can stand above or below the molecule they belong to.

Key:
Type in all cases: functional
Aspergillus flavus = assay: Antifungal activity against Aspergillus flavus
How it was run: (§1)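 MIC determined in 96-well plates. 1-mm diameter mycelial pieces were incubated in Czapek Dox minimal medium across a range of compound concentrations, and the MIC was read from mycelial growth.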

Alternaria brassicae = assay: Antifungal activity against Alternaria brassicae; how it was run: as §1
Alternaria brassicicola = assay: Antifungal activity against Alternaria brassicola; how it was run: as §1
Fusarium oxysporum = assay: Antifungal activity against Fusarium oxysporum; how it was run: as §1
[1] = system: Simplicillium lamellicola; assay: Antifungal activity against Verticillium lamellicola; how it was run: as §1
Radish = assay: Effect on growth of Raphanus sativus assessed as length of hypocotyl at 50 ug/mL by seed germination assay

SMILES: CO/C=C(/C(=O)OC)c1cc(Cl)ccc1Cn1cc(-c2ccccc2)nn1
MIC (Aspergillus flavus): > 1500 µg/mL
MIC (Alternaria brassicae): 1000 µg/mL (≈ 2610 µM)
MIC (Alternaria brassicicola): 1000 µg/mL (≈ 2610 µM)
MIC (Fusarium oxysporum): 1000 µg/mL (≈ 2610 µM)
MIC [1]: 1500 µg/mL (≈ 3910 µM)
Activity (Radish): 18.8 mm

SMILES: CO/C=C(/C(=O)OC)c1cc(Cl)ccc1Cn1cc(C2=CCCCC2)nn1
MIC (Aspergillus flavus): > 1500 µg/mL
MIC (Alternaria brassicae): 1000 µg/mL (≈ 2580 µM)
MIC (Alternaria brassicicola): 1000 µg/mL (≈ 2580 µM)
MIC (Fusarium oxysporum): 1500 µg/mL (≈ 3870 µM)
MIC [1]: 1500 µg/mL (≈ 3870 µM)
Activity (Radish): 14 mm

SMILES: CO/C=C(/C(=O)OC)c1ccccc1Oc1cc(Oc2ccccc2C#N)ncn1 [AZOXYSTROBIN]
Activity (Radish): 2 mm

More lines, in order of falling MIC (Aspergillus flavus), values ahead:

MIC (Aspergillus flavus): 1500 µg/mL (≈ 3640 µM)
MIC (Alternaria brassicae): 1000 µg/mL (≈ 2430 µM)
MIC (Alternaria brassicicola): 1000 µg/mL (≈ 2430 µM)
MIC (Fusarium oxysporum): 1000 µg/mL (≈ 2430 µM)
MIC [1]: 1000 µg/mL (≈ 2430 µM)
SMILES: CO/C=C(/C(=O)OC)c1cc(Cl)ccc1Cn1cc(-c2ccccc2C=O)nn1
Activity (Radish): 25 mm

MIC (Aspergillus flavus): 500 µg/mL (≈ 1080 µM)
MIC (Alternaria brassicae): 400 µg/mL (≈ 866 µM)
MIC (Alternaria brassicicola): 500 µg/mL (≈ 1080 µM)
MIC (Fusarium oxysporum): 500 µg/mL (≈ 1080 µM)
MIC [1]: 500 µg/mL (≈ 1080 µM)
SMILES: CO/C=C(/C(=O)OC)c1cc(Cl)ccc1Cn1cc(S(=O)(=O)c2ccc(C)cc2)nn1
Activity (Radish): 30.7 mm

MIC (Aspergillus flavus): 4 µg/mL (≈ 22.2 µM)
MIC (Alternaria brassicae): 4 µg/mL (≈ 22.2 µM)
MIC (Alternaria brassicicola): 4 µg/mL (≈ 22.2 µM)
MIC (Fusarium oxysporum): 4 µg/mL (≈ 22.2 µM)
MIC [1]: 4 µg/mL (≈ 22.2 µM)
SMILES: C#CS(=O)(=O)c1ccc(C)cc1
Activity (Radish): 56.2 mm
